From ChEMBL document CHEMBL4513216, “Probing the Open Global Health Chemical Diversity Library for Multistage-Active Starting Points for Next-Generation Antimalarials” (ACS Infect Dis, 2020)

Assay: Toxicity liver stage against HepG2, at 10uM
Format: cell-based
Set-up: test concentration 10 uM, cell line HepG2-A16-CD81EGFP
Conditions: human, HepG2-A16-CD81EGFP cells; read-out: INHIBITION
In short: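 Uninfected HepG2-A16-CD81EGFP cells, 3 × 10^3 per well, 1536-well, plated on prespotted compound at 10 μM final, parasite-free screening media added to match infected plates; puromycin 10 μM positive, DMSO 0.5% negative; run in parallel with 48 h PbLuc assay at 37 °C, 5% CO2; viability by CellTiter-Glo luminescence, normalized to controls.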

SMILES	cytotoxicity at 10 µM
Cc1csc(CN(C)C(=O)C2CCC(=O)N(CCN(C)C)C2)n1 (centres undefined)	15.6%
Cn1ncc(N2CCOCC2)c(Cl)c1=O	-13.8%
COC(=O)[C@H]1CN(C(=O)NC(C)C)CCN1C(=O)CSC	-6.52%
CNC(=O)C(C)(C)N1CCC[C@H]1C(=O)NC1CCCC1	-3.01%
COc1ccc2c(c1)nc1n2[C@@H](CNCc2nccs2)COC1	-1.57%
CCNC(=O)N1C[C@@H]2OCC(=O)N(C)[C@@H]2C1	7.65%
CCNC(=O)N1CC[C@H]2CC(=O)N(C3CCCCC3)CC[C@H]2C1	-1.08%
CCNC(=O)NC[C@H]1COCc2nc3cc(C)ccc3n21	3.72%
CC(c1ccncc1)N(CCN(C)C)C(=O)Nc1ccc(Cl)cc1 (centres undefined)	8.88%
CN1C[C@@H](O)[C@]2(CCN(C(=O)c3ccccc3)C2)S1(=O)=O	0.148%
CC(=O)NCC(=O)N1CCOC2(CCCN(c3ccc(C)nn3)C2)C1 (centres undefined)	0.876%
CCO[C@@H]1CC[C@H]2[C@H]1OCCN2Cc1ccc(F)cc1	10.3%
CC(=O)N1CCC2(CC1)CC(NC(=O)N(C)C)c1cc(C)ccc12 (centres undefined)	4.3%
CCC(=O)N1CCC2(CC1)CC(Oc1ccccc1)CO2 (centres undefined)	7.69%
CC(C)NC(=O)c1cc2c(s1)CCN2C(=O)CN(C)C	1.94%
COCCNC(=O)C[C@@H]1COC[C@H]2CN(C(=O)c3cnccn3)C[C@@H]12	-12.2%
Cc1c(Br)c(C(F)(F)F)nn1C(C)C(=O)O (centres undefined)	8.05%
COc1ccc(C(C)Nc2ncnc3c2NC(=O)CN3)cc1 (centres undefined)	7.83%
CCCNC(=O)c1nn(CC)cc1NC(=O)C(C)n1ncc(Cl)c1C (centres undefined)	7.19%
Cc1cc(C(F)(F)F)nc(N2CCN3CCCC3C2)n1 (centres undefined)	4.78%
Cc1nc(NCCc2ccc(Cl)cc2)cc(C(=O)N2CCOCC2)n1	-4.78%
Cc1cc(-c2cc3nc(C)c(C)c(NCC4COCCO4)n3n2)no1 (centres undefined)	8.97%
CCCc1cc(C(=O)NC(C)c2ccccc2)n(C)n1 (centres undefined)	-4.45%
Cc1c[nH]c(C2COCCN2C(=O)c2n[nH]c(=O)c3ccccc23)n1 (centres undefined)	-0.555%
CCc1noc(CCC(=O)N[C@@H]2CC[C@@H](n3ccnc3)[C@@H]2O)n1	-15.5%
Cc1ccc2c(c1)C(=O)NCC1(CCN(C(=O)c3ccnn3C)CC1)O2	-16.6%
O=c1[nH]c(N2CCCCC2)nc2c1CCN(Cc1cccnc1)C2	-3.07%

SMILES	cytotoxicity at 10 µM
CCCC(=O)N1CCN(Cc2cc(-c3ccncc3)nn2C)CC1	-27.1%
CS(=O)(=O)N1CCN(Cc2cccs2)CC(C(N)=O)C1 (centres undefined)	18%
CN(C)CC1(O)CCN(S(=O)(=O)c2cccc(F)c2)C1 (centres undefined)	2.36%
CN(C(=O)C1CCOCC1)[C@@H]1CCC[C@@H](N2CCCC2)[C@@H]1O	-6.22%
CCS(=O)(=O)CC(=O)Nc1ccc2oc(C3CC3)nc2c1	-5.4%
CCn1nnnc1-c1cccc(NC(=O)CCc2cnn(C)c2)c1	-6.19%
CS(=O)(=O)CCCNC(=O)Nc1sc2ccccc2c1Cl	6.54%
Cc1ccc(C(=O)NC2CCCN(C)C2)c(=O)[nH]1 (centres undefined)	-6.96%
CC(C)Cc1noc(CN2CCCC(CNS(N)(=O)=O)C2)n1 (centres undefined)	-4.88%
CC(=O)NCc1ccc(C(=O)N2CCCc3c(F)ccc(C)c32)cc1	-3.26%
COCCN(C)CC1CCCN1S(=O)(=O)c1cccc(F)c1F (centres undefined)	4.93%
COc1c(C2CCCN2CC(=O)N(C)c2nccs2)c(C)nn1C (centres undefined)	3.37%
Cc1cc(NCCC(=O)NC2CCCCC2)nc(-c2ccncc2)n1	-5.37%
CCOC(C)C(=O)Nc1ccc2c(ccn2CC)c1 (centres undefined)	0.877%
CCOC(C)c1nc(CN2CCN(c3ncc(C)cn3)CC2)cs1 (centres undefined)	-0.509%
CC(C)(C)N1CCN(C(=O)c2cccnc2-n2cncn2)CC1	4.22%
CC(C)CNC(=O)CNC(=O)NC(c1nccs1)C1CC1 (centres undefined)	-6.66%
Cc1nc(C(=O)N(C)CC2CCCO2)nn1-c1ccccc1C(C)C (centres undefined)	-3.62%
CNC(=O)C1CCCCN1C(=O)c1n[nH]c(=O)c2ccccc12 (centres undefined)	0.0666%
CC(C)c1nsc(NC2CC(=O)N(C(C)(C)C)C2)n1 (centres undefined)	5.09%
Cc1ccc(C)c(CN2CCOC(c3noc(C)n3)C2)c1 (centres undefined)	5.12%
Cc1ccc2c(c1)OCCN2C(=O)c1ccc(=O)n(C)c1	-5.88%
CC(=O)N1CCN(C(=O)C2SCCc3sccc32)CC1 (centres undefined)	-11.5%
Cc1nn(C)c(C)c1NC(=O)CN1CCc2c(nc(C(C)C)n2C)C1	-8.02%
CC(C)Oc1cccc(C(O)CNC(=O)CCc2ccncc2)c1 (centres undefined)	-3.82%
Cc1ccc(C(=O)N2CCCC2c2nnc3n2CCCCC3)o1 (centres undefined)	-6.05%
O=C(c1ccsc1)N1CCC2(CC1)CCN(S(=O)(=O)C1CC1)CC2	-109%
